Entries after “also recorded” stand apart in the source; their conditions may differ.
How the values were obtained:
RIP-Tag2 tumors [1] = test: Tumor invasion; format: in vivo, mouse
RIP-Tag2 tumors [2] = test: Tumor vascularity; format: in vivo, mouse; settings: for intratumoral hypoxia / tumor vascularity: RIP-Tag2 mice treated from age 14 to 17 weeks; for HIF-1α protein by western blot: RIP-Tag2 tumors
RIP-Tag2 mice [3] = test: Liver metastasis; format: in vivo, mouse
RIP-Tag2 tumors [4] = test: Tumor size; format: in vivo, mouse; settings: RIP-Tag2 mice treated from age 14 to 17 weeks
[5] = system: Snail1, N-cadherin, vimentin; test: Western blot of mesenchymal markers in RIP-Tag2 tumors; format: in vivo, mouse; settings: for bands for Snail1, N-cadherin and vimentin in western blots: RIP-Tag2 tumors treated from age 14 to 15 weeks
Outline: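 Tumors came from RIP-Tag2 mice treated from age 14 to 15 weeks with vehicle, anti-VEGF antibody, a kinase inhibitor, or a combination. Snail1, N-cadherin and vimentin were immunoblotted in tumor lysates. Bands were quantified by densitometry and expressed as fold over vehicle. Groups had 4-8 surviving mice. Groups were compared by Student's t test or ANOVA with Fisher's multiple-comparison test.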

RIP-Tag2 mice [6] = test: Survival of RIP-Tag2 mice; format: in vivo, mouse
Panc-1 tumors = test: Orthotopic Panc-1 pancreatic adenocarcinomas in nude mice; format: in vivo, mouse
c-Met = c-Met mRNA, total c-Met and phospho-c-Met in RIP-Tag2 tumors; format: in vivo, mouse; settings: RIP-Tag2 tumors treated from age 14 to 15 weeks
RIP-Tag2 tumors [7] = settings: RIP-Tag2 mice; cited from earlier work
[8] = RIP-Tag2 mice treated from age 14 to 17 weeks
[9] = RIP-Tag2 mice treated from age 14 to 20 weeks
[10] = RIP-Tag2 mice age 14 to 17 weeks, vs corresponding group without PF-04217903
[11] = western blot, treated from age 14 to 15 weeks

## C[C@@H](Oc1cc(-c2cnn(C3CCNCC3)c2)cnc1N)c1c(Cl)ccc(F)c1Cl [PF-02341066, crizotinib]
RIP-Tag2 tumors [1]; [8]
  tumor invasiveness: Invasion index and trapped acinar cells: reduced invasiveness
RIP-Tag2 tumors [2]
  intratumoral hypoxia: did not change
  tumor vascularity: did not change
RIP-Tag2 mice [3]; RIP-Tag2 mice treated for 3 weeks, vehicle average of 20 per mouse
  liver metastases found per mouse: 4
RIP-Tag2 mice [3]; [8]
  mice with liver metastases visible microscopically: 3 of 4

## COc1cc2nccc(Oc3ccc(NC(=O)C4(C(=O)Nc5ccc(F)cc5)CC4)cc3)c2cc1OC [XL184, cabozantinib]
RIP-Tag2 tumors [4]
  mean sectional area of tumors: 0.7 ± 0.1 mm^2
RIP-Tag2 tumors [1]; [8]
  area density of trapped amylase-positive acinar cells in tumors: 2.6 ± 0.4%
RIP-Tag2 tumors [1]; RIP-Tag2 mice treated from age 14 to 17 weeks, onset controls 4.8 ± 0.5%
  fewer amylase-positive (trapped acinar) cells than 14-week old onset controls: 46%
RIP-Tag2 tumors [1]; younger RIP-Tag2 mice treated from age 10 to 14 weeks
  tumor shape and invasiveness: rounder and less invasive
[5]
  bands for Snail1, N-cadherin and vimentin in western blots: less Snail1, N-cadherin, and vimentin
RIP-Tag2 tumors [2]; RIP-Tag2 mice, 3 weeks treatment
  reduction in tumor vascularity: 79%
RIP-Tag2 mice [3]; RIP-Tag2 mice treated from age 10 to 14 weeks, 5 mice
  liver micrometastases found: none
RIP-Tag2 mice [3]; [8]
  mice with liver metastases visible microscopically: none were detected; also recorded: None of 5
RIP-Tag2 mice [3]; [9]
  mice with small liver metastases: 5 of 6
  number of liver metastases per sectional area: 0.3 ± 0.2 metastases/mm^2
RIP-Tag2 mice [6]; RIP-Tag2 mice treated from 14 weeks of age
  mice surviving until the experiment ended at age 20 weeks: all
RIP-Tag2 mice [6]; RIP-Tag2 mice treated from age 10 to 14 weeks
  overall survival versus vehicle or anti-VEGF antibody: better overall survival
RIP-Tag2 mice [6]; RIP-Tag2 mice, treatment beginning at age 14 weeks, n = 6
  survival at 20 weeks: 100%

## OCCn1cc(-c2cnc3nnn(Cc4ccc5ncccc5c4)c3n2)cn1 [PF-04217903]
[5]
  bands for Snail1, N-cadherin and vimentin in western blots: weaker
RIP-Tag2 tumors [2]
  tumor vascularity: no reduction in overall vascularity
  HIF-1α protein by western blot: not increased
RIP-Tag2 mice [3]; [10]
  average decrease in volume of metastases (metastatic tumor burden): 78%
  reduction in mean diameter of liver metastases when PF-04217903 was combined: 40%
RIP-Tag2 mice [3]; [8]
  mice with liver metastases visible microscopically: 1 of 7 and one of 7
Panc-1 tumors; 3 weeks treatment
  vascular pruning and intratumoral hypoxia: little effect

## CCN(CC)CCNC(=O)c1c(C)[nH]c(/C=C2\C(=O)Nc3ccc(F)cc32)c1C [sunitinib]
RIP-Tag2 tumors [4]
  mean sectional area of tumors: 3.7 ± 0.8 mm^2
  sectional area of tumors, less than age-matched vehicle controls: 78%
RIP-Tag2 tumors [1]; [8]
  tumor invasiveness: Invasion index and trapped acinar cells: significantly greater
[5]; [11]
  N-cadherin densitometry value, times greater than vehicle: 10 times
  Snail1 densitometry value, times greater than vehicle: 3 times
  vimentin densitometry value, times greater than vehicle: 5 times
c-Met
  c-Met mRNA expression, fold the control value: 6 fold
RIP-Tag2 tumors [2]
  intratumoral hypoxia: greater hypoxia
  tumor vascularity: fewer blood vessels
  HIF-1α protein by western blot: greater
RIP-Tag2 mice [3]; 17-week old RIP-Tag2 mice treated for 3 weeks
  number of liver metastases per sectional area: 1.3 ± 1.2 metastases/mm^2
RIP-Tag2 mice [3]; [8]
  number of liver metastases compared to the 17-week old vehicle group: twice
  size of liver metastases compared to vehicle group: 4 times
RIP-Tag2 mice [3]; RIP-Tag2 mice treated from age 14 to 17 weeks, vehicle 90 ± 9 μm
  mean diameter of liver metastases: 369 ± 267 μm
RIP-Tag2 mice [6]; RIP-Tag2 mice, age 14 to 17 weeks, vehicle 42%
  survival during the 3-week treatment: 80%
Panc-1 tumors; 3 weeks treatment
  intratumoral hypoxia assessed by pimonidazole staining: doubling
  invasiveness reflected by intratumoral acinar cells stained for amylase: exaggerated
  reduction in tumor vascularity: 75%
  tumor growth by bioluminescence imaging: grew slower
Panc-1 tumors; early stage
  mice with micrometastases in the liver: 4 of 6

## COc1cc2c(Oc3ccc(NC(=O)C4(C(=O)Nc5ccc(F)cc5)CC4)cc3F)ccnc2cc1OCCCN1CCOCC1 [XL880, foretinib]
RIP-Tag2 tumors [7]
  invasion and tumor cells in the liver: decreases invasion and the appearance of tumor cells in the liver
  tumor growth: slows tumor growth

From publication PMC3354652 (Cancer Discovery, 2012)
